STAT3 activator = STAT3 signaling activation; U3A cells, IL-6 STAT3-luciferase reporter, luminescence; 100% = signal with IL-6 EC80 alone; activation (% of control), % at 5.6 µM; 190,000 compounds, 0.91% hits;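 active = activation above the screen-wide mean of compound activation plus 3 SD, cut at about 130% in these data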;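 also: 0% = background luminescence of wells with medium and substrate only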
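system = STAT3-luciferase reporter U3A cells | reagent = IL-6 stimulus at 33 ng/mL final | timing = 1 h compound pre-exposure, 6 h IL-6 stimulation, 37 °C | measured by = luminescence | evaluation = % activation versus median of IL-6-stimulated wells | control set = IL-6-only wells as 100% reference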
FXIIa inh 1536 = inhibitors of human coagulation factor XIIa; AID 800; purified FXIIa, Boc-QGR-AMC fluorogenic substrate, 2 h; inhibition, % at 5 µM; 220,000 compounds, 0.3% hits; in the data active = inhibition above about 40%;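 also: 0% = enzyme with no compound and 100% = blank without enzyme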
hK5 inh = blocks human kallikrein 5 protease activity | inhibition, % at 5 µM | recombinant hK5, fluorogenic AMC substrate cleavage | 210,000 compounds, 0.59% hits | AID 873;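 active = inhibition of 40% or more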;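 also: 0% = enzyme controls without compound and 100% = no-enzyme blanks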
FXIa inh = factor XIa (human) inhibition. inhibition, % at 5 µM. purified FXIa, Boc-Glu-Ala-Arg-AMC fluorogenic substrate. 220,000 compounds, 0.14% hits. P03951. AID 798;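 active = inhibition of at least 40%; inactive = inhibition below 40%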;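 also: fluorescence of freed AMC excited at 355 nm; 0% = enzyme without compound and 100% = no enzyme blank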
thrombin 1536 = blocks human thrombin protease activity | inhibition, % at 5 µM | alpha-thrombin, Boc-VPR-AMC fluorogenic substrate cleavage | 220,000 compounds, 0.26% hits | P00734 | AID 1046;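 active = inhibition at or above 40%; inactive = inhibition below 40%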;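 also: 0% = enzyme with no compound and 100% = wells without enzyme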
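Material: Human alpha-thrombin protein | Buffer or medium: pH 7.5 Tris-saline with Tween 20 | Reagent: Boc-VPR-AMC substrate, 15 µM final | Schedule: Reaction at ambient temperature | Detection: AMC fluorescence at 355 nm excitation and 460 nm emission | Evaluation: Percent inhibition scaled between no-compound controls and no-enzyme blanks | Controls: no-compound enzyme wells and no-enzyme blanks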
AHR activator = activators of human aryl hydrocarbon receptor; activation, % at 5 µM; 320,000 compounds, 2.5% hits; AHR-responsive luciferase reporter cells, luminescence; in the data active = activation above about 47%;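 also: 0% = vehicle wells and 100% = reference agonist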
Target sequence (P35869 whole entry, looked up): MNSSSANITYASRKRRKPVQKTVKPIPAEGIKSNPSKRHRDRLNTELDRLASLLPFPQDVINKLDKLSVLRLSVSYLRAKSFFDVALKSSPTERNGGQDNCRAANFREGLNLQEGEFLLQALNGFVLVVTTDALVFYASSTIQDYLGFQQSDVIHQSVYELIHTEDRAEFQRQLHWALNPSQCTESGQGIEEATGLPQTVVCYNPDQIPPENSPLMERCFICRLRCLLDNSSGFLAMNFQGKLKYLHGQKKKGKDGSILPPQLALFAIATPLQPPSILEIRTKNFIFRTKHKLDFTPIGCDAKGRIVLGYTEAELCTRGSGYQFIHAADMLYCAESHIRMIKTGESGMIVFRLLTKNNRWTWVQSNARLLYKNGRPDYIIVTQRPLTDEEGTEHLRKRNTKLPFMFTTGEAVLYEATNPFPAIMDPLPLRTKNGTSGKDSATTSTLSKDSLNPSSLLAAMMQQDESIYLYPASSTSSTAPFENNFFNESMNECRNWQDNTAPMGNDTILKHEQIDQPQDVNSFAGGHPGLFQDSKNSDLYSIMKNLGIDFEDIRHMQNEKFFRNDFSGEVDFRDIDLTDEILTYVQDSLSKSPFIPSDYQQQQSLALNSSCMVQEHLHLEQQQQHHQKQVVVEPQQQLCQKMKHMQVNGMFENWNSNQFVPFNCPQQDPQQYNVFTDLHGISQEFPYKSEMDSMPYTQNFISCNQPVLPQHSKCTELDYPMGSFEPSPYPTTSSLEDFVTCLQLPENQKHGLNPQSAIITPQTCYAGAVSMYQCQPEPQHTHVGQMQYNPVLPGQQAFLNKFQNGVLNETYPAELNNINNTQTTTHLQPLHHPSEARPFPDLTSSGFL
* marks the source's active call; other numbers are inactive results. This is a sample that favours compounds with a hit; in the whole collection about 3.5% have one here.

How did COc1ccc(CNc2nc(-c3cccnc3)nn2S(C)(=O)=O)cc1 do in these assays?
STAT3 activator: 95.2; FXIIa inh 1536: 7.9; hK5 inh: 2.5; FXIa inh: 0.9; thrombin 1536: 0.6; AHR activator: 0.1

How did N=C(N)c1ccc(Cl)cc1 do in these assays?
STAT3 activator: 104.8; FXIIa inh 1536: 6.9; hK5 inh: 0.7; FXIa inh: 0.3; thrombin 1536: 0.7; AHR activator: 51.6*

Results for C(=N/Nc1nccs1)/c1cccnc1 ?
STAT3 activator: 100.3; FXIIa inh 1536: 6.1; hK5 inh: -19.3; FXIa inh: -5.3; thrombin 1536: -0.1; AHR activator: 12.5

How did Cc1nn(C(C)C(=O)Nc2ccc3c(c2)OCO3)c(C)c1[N+](=O)[O-] (stereo unspecified) do in these assays?
STAT3 activator: 104.0; FXIIa inh 1536: 3.3; hK5 inh: 14.0; FXIa inh: -0.9; thrombin 1536: -0.7; AHR activator: 76.0*

Results for COc1ccc(NC(=O)c2cc(-c3ccccn3)nc3ccccc23)c(OC)c1 ?
AHR activator: 9.3

Results for O=C(CCc1nnc(CCCc2ccccc2)o1)NCC(F)(F)F ?
STAT3 activator: 102.9; FXIIa inh 1536: 10.9; hK5 inh: 2.1; FXIa inh: 1.2; thrombin 1536: -9.6; AHR activator: 2.0

Results for COc1ccc(CN2CCN(Cc3ccc4cc(F)ccc4n3)CC2CCO)c(C)c1C (stereo unspecified) ?
AHR activator: 7.9

What do the screens show for `CCn1c(O)c(/C=C2\C=Nc3ccccc32)sc1=Nc1ccc(C)cc1`?
STAT3 activator: 101.8; FXIIa inh 1536: 4.1; hK5 inh: -6.6; FXIa inh: -6.1; thrombin 1536: -0.5; AHR activator: -0.1

What do the screens show for `CCCOc1ccc(C(=O)NC(C)C(=O)O)cc1` (stereo unspecified)?
STAT3 activator: 101.2; FXIIa inh 1536: 40.0*; hK5 inh: -5.0; FXIa inh: 18.2; thrombin 1536: 3.0; AHR activator: -3.2

What do the screens show for `COc1ccc(-c2cn3ccccc3n2)cc1OC`?
STAT3 activator: 173.3*; FXIIa inh 1536: 9.3; hK5 inh: -51.1; FXIa inh: 6.8; thrombin 1536: 4.8; AHR activator: 61.1*

What do the screens show for `O=C(c1ccco1)N1CCN(c2ncnc3c2[nH]c2ccc(Cl)cc23)CC1`?
STAT3 activator: 100.7; FXIIa inh 1536: 7.4; hK5 inh: -10.5; FXIa inh: 3.9; thrombin 1536: -1.3; AHR activator: 81.5*

How did O=C(N/N=C/c1c(-c2ccccc2)[nH]c2ccccc12)c1cccnc1 do in these assays?
STAT3 activator: 105.2; FXIIa inh 1536: 11.2; FXIa inh: 2.2; thrombin 1536: 0.1; AHR activator: 73.5*

How did COc1ccc(NC(=O)c2ccc3nc[nH]c3c2)c(OC)c1 do in these assays?
STAT3 activator: 91.0; hK5 inh: -5.1; FXIa inh: -3.2; thrombin 1536: -8.7; AHR activator: 13.6

How did COc1ccccc1NS(=O)(=O)c1cccc(C(=O)N/N=C(\C)c2ccc(-n3ccnc3)cc2)c1 do in these assays?
STAT3 activator: 97.8; FXIIa inh 1536: 23.6; hK5 inh: -5.9; FXIa inh: 3.8; thrombin 1536: 4.2; AHR activator: 66.8*

How did CC(C)(C)NC(=O)c1ccccc1NC(=O)c1ccc2c(c1)OCO2 do in these assays?
STAT3 activator: 95.3; FXIIa inh 1536: -4.6; hK5 inh: -21.6; FXIa inh: -5.8; thrombin 1536: 2.1; AHR activator: 67.6*

How did N=c1oc2ccccc2cc1-c1nc(-c2ccccc2)cs1 do in these assays?
STAT3 activator: 109.2; FXIIa inh 1536: 7.7; hK5 inh: -11.2; FXIa inh: 3.8; thrombin 1536: -1.0; AHR activator: 59.2*

Results for Cc1ccc(NC(=O)C2Oc3ccccc3OC2C)cc1 (stereo unspecified) ?
AHR activator: 50.7*

How did S=C(N/N=C/c1ccc(Cl)c(Cl)c1)Nc1ccccc1Cl do in these assays?
STAT3 activator: 88.8; FXIIa inh 1536: 7.6; hK5 inh: -1.1; FXIa inh: -1.8; thrombin 1536: -2.2; AHR activator: 41.4

What do the screens show for `O=[N+]([O-])c1ccc(COc2ccc(-c3[nH]ncc3-c3ccccc3)c(O)c2)cc1`?
STAT3 activator: 104.2; FXIIa inh 1536: 10.5; hK5 inh: -11.4; FXIa inh: 5.1; thrombin 1536: -5.3; AHR activator: 57.2*

What do the screens show for `COc1ccc(C)cc1NC(=O)C1CC(=O)N(Cc2ccco2)C1` (stereo unspecified)?
STAT3 activator: 100.9; FXIIa inh 1536: 1.9; hK5 inh: -21.2; FXIa inh: -9.5; thrombin 1536: -1.6; AHR activator: 12.6

What do the screens show for `CCC(=O)Nc1ccc(NC(=O)CSc2nnnn2CC)cc1C`?
STAT3 activator: 106.1; FXIIa inh 1536: 13.8; hK5 inh: 72.5*; FXIa inh: 11.1; thrombin 1536: 27.0; AHR activator: 3.8

Results for Cc1ccc(S(=O)(=O)Nc2cccnc2Oc2ccc(Cl)cc2)cc1 ?
FXIIa inh 1536: 44.3*; hK5 inh: 27.7; FXIa inh: 16.7; thrombin 1536: 46.7*; AHR activator: 0.6

What do the screens show for `COc1ccc2c(C(=O)c3ccc(Cl)cc3)n(CCCC(N)=O)[n+]([O-])c2c1`?
AHR activator: 24.9

How did c1ccc(-n2nnc(-c3nccs3)n2)cc1 do in these assays?
AHR activator: 53.7*

What do the screens show for `NC(=O)N/N=C/c1ccc(-c2cccc(C(F)(F)F)c2)o1`?
STAT3 activator: 91.4; FXIIa inh 1536: 6.8; hK5 inh: -1.5; FXIa inh: -2.0; thrombin 1536: -25.8; AHR activator: 78.4*

How did COc1ccc(-c2cn3c4c(sc3n2)CCCC4)cc1 do in these assays?
STAT3 activator: 82.9; FXIIa inh 1536: 1.1; hK5 inh: 3.2; FXIa inh: -3.0; thrombin 1536: -4.3; AHR activator: 68.2*

How did OCCc1c[nH]c2ccc(C(F)(F)F)cc12 do in these assays?
AHR activator: 4.1

What do the screens show for `Cc1[nH]nc(-c2ccc(O)cc2O)c1-c1nc2ccccc2s1`?
STAT3 activator: 130.3; FXIIa inh 1536: -0.7; hK5 inh: -12.9; FXIa inh: -7.6; thrombin 1536: -3.2; AHR activator: 73.5*

Results for OCCNc1nc(Nc2cccc(O)c2)nc2ccccc12 ?
FXIIa inh 1536: 6.0; hK5 inh: 0.2; FXIa inh: -1.8; thrombin 1536: -2.7; AHR activator: 19.2

Results for Cc1cc(SCC(=O)N(C)C2CCS(=O)(=O)C2)nc2c(C)cccc12 (stereo unspecified) ?
STAT3 activator: 100.8; FXIIa inh 1536: 27.5; hK5 inh: 26.5; FXIa inh: 14.5; thrombin 1536: -0.6; AHR activator: 8.0

What do the screens show for `COc1ccc(N(C)C(=O)c2ccc(NC(=O)CCS(=O)(=O)c3cccs3)cc2)cc1`?
AHR activator: 1.8

What do the screens show for `Cc1ccc(-n2nc3c(c2NC(=O)c2ccc4c(c2)OCO4)CS(=O)C3)c(C)c1` (stereo unspecified)?
AHR activator: 2.9

How did COc1ccccc1-c1ccc(SCC(=O)NCCc2ccccc2)nn1 do in these assays?
STAT3 activator: 109.6; FXIIa inh 1536: 2.6; hK5 inh: -8.4; FXIa inh: -3.8; thrombin 1536: -10.4; AHR activator: 57.6*

How did CCn1c(SCC(=O)NCc2ccccc2)nc2c(c1=O)SC(C)C2 (stereo unspecified) do in these assays?
STAT3 activator: 107.5; FXIIa inh 1536: 9.9; hK5 inh: -8.0; FXIa inh: -1.8; thrombin 1536: -6.8; AHR activator: 3.5

Results for C=CCn1c(=O)c(C(=O)Nc2ccccc2O)c(O)c2ccccc21 ?
STAT3 activator: 123.3; FXIIa inh 1536: 10.4; hK5 inh: -1.4; FXIa inh: -1.9; thrombin 1536: -3.1; AHR activator: 63.2*

High-throughput results (PubChem BioAssay)
